Test results as given in ChEMBL document CHEMBL1125717, “Synthesis and biological evaluation of cyclopropyl analogues of 2-amino-5-phosphonopentanoic acid” (J Med Chem, 1991).

What was measured:
[1] = Compound was tested in vitro for Non N-methyl-D-aspartate glutamate receptor binding using [3H]- -Kainate; design: species or system Rattus norvegicus
Summary of the method: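 Rat forebrain synaptic membranes (male Sprague–Dawley, 30–45 days old) were treated with 0.04% Triton X-100 for 30 min at 37 °C and washed in 50 mM Tris/acetate pH 7.4. Incubation used 0.5 nM [3H]kainate and graded compound concentrations, with 0.25–0.35 mg/mL membrane, for 60 min at 4 °C. Bound ligand was separated by centrifugation; 0.1 mM kainate defined nonspecific binding. IC50 was derived by logit–log and Ki by Cheng–Prusoff, from ≥3 triplicate experiments.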

Glutamate NMDA receptor [2] = test: Compound was tested in vitro for N-methyl-D-aspartate glutamate receptor binding using [3H]L-glutamate; format: protein-complex assay
Summary of the method: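 Rat forebrain synaptic plasma membranes (male Sprague–Dawley, 30–45 days old) were pretreated with 0.04% Triton X-100 for 30 min at 37 °C and washed four times in 50 mM Tris/acetate, pH 7.4. Incubation: 10 nM [3H]-L-glutamate, membranes at 0.25–0.35 mg/mL final, 10 min at 4 °C, then filtration through PEI-treated filters. Nonspecific binding: 0.1 mM L-glutamate. IC50 by logit–log; Ki by Cheng–Prusoff. Mean ± SEM, ≥3 experiments in triplicate.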

Glutamate NMDA receptor [3] = test: Compound was tested in vitro for its inhibitory activity against N-methyl-D-aspartate glutamate receptor using [3H]MK-801; format: protein-complex assay
Summary of the method: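 Functional modulation assay on washed rat synaptic membranes pretreated with 0.04% v/v Triton X-100. Incubated 30 min at 25 °C with 5.0 nM [3H]MK-801, 10.0 nM L-glutamate and graded compound concentrations in 50 mM Tris/acetate, pH 7.4. Filter-bound radioactivity counted by scintillation. Nonspecific binding: 60 μM MK-801. IC50 from logit–log transformation. Mean ± SEM, ≥3 experiments in triplicate.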

[4] = Compound was tested in vitro for Non N-methyl-D-aspartate glutamate receptor binding using [3H]kainate; design: species or system Rattus norvegicus
Summary of the method: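 Triton X-100-treated (0.04%, 30 min, 37 °C), washed rat forebrain synaptic membranes (male Sprague–Dawley, 30–45 days), 0.25–0.35 mg/mL final in 50 mM Tris/acetate, pH 7.4. Incubated with 0.5 nM [3H]kainate for 60 min at 4 °C; bound ligand separated by centrifugation. Nonspecific binding: 0.1 mM kainate. IC50 by logit–log; Ki by Cheng–Prusoff. Mean ± SEM, ≥3 experiments in triplicate.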

Compound: NC(CCCP(=O)(O)O)C(=O)O (centres undefined)
- Ki [1]: > 100 µM
- Ki (Glutamate NMDA receptor [2]): 0.42 µM

Compound: N[C@@]1(C(=O)O)CC1CCP(=O)(O)O (some centres undefined)
- IC50 (Glutamate NMDA receptor [3]): 18.1 µM
- Ki (Glutamate NMDA receptor [2]): 26.7 µM
- Ki [4]: > 100 µM

Compound: N[C@]1(C(=O)O)CC1CCP(=O)(O)O (some centres undefined)
- IC50 (Glutamate NMDA receptor [3]): 15.2 µM
- Ki (Glutamate NMDA receptor [2]): 18.7 µM
- Ki [4]: > 100 µM

Compound: NC(C(=O)O)C1CC1CCP(=O)(O)O (centres undefined)
- Ki (Glutamate NMDA receptor [2]): > 50 µM
- Ki [4]: > 100 µM

Compound: N[C@H](C[C@@H]1CC1P(=O)(O)O)C(=O)O (some centres undefined)
- IC50 (Glutamate NMDA receptor [3]): 2.7 µM
- Ki (Glutamate NMDA receptor [2]): 1.6 µM
- Ki [4]: > 100 µM

Compound: NC(C(=O)O)C1CC1CP(=O)(O)O (stereo in doubt; 13a)
- IC50 (Glutamate NMDA receptor [3]): 22.6 µM
- Ki (Glutamate NMDA receptor [2]): 18.9 µM

Compound: NC(C(=O)O)C1CC1CP(=O)(O)O (stereo in doubt; 13b)
- IC50 (Glutamate NMDA receptor [3]): 13.3 µM
- Ki (Glutamate NMDA receptor [2]): 9.5 µM
- Ki [4]: > 100 µM

Compound: NC(C(=O)O)C1CC1CCCP(=O)(O)O (stereo in doubt; 33c)
- Ki (Glutamate NMDA receptor [2]): 12.5 µM
- Ki [4]: > 100 µM

Compound: NC(C(=O)O)C1CC1CCCP(=O)(O)O (stereo in doubt; 33d)
- Ki (Glutamate NMDA receptor [2]): > 50 µM

Compound: O=C(O)[C@@H]1C[C@H](CP(=O)(O)O)CCN1 [SELFOTEL]
- IC50 (Glutamate NMDA receptor [3]): 0.14 µM
- Ki (Glutamate NMDA receptor [2]): 0.16 µM
- Ki [4]: > 100 µM
